Test results as given in ChEMBL document CHEMBL1144498, “A two stage click-based library of protein tyrosine phosphatase inhibitors” (Bioorg Med Chem, 2007).

Experiments:
Yersinia pestis [1] = test: Inhibition of Yersinia pestis protein tyrosine phosphatase at 10 uM
In short: (§1)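 Single-concentration percent inhibition screen with p-NPP substrate, 2.9 mM for Yersinia PTP and 2.0 mM for PTP1B. Buffer was 50 mM 3,3-dimethylglutarate pH 7.0 with 1 mM EDTA, 50 mM NaCl and 10% DMSO, at room temperature. Initial hydrolysis rates were read at 405 nm from 10 to 130 s.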

[2] = Inhibition of Yersinia pestis protein tyrosine phosphatase
In short: (§2)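 p-NPP hydrolysis at room temperature in 50 mM 3,3-dimethylglutarate pH 7.0, 1 mM EDTA, 50 mM NaCl, 10% DMSO. Substrate was held at Km: Yersinia PTP 2.9, PTP1B 2.0, TCPTP 2.1, CD45 7.0 mM. Initial rates came from absorbance at 405 nm, 10–130 s after mixing. IC50 was obtained by Dixon analysis.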

[3] = Inhibition of Yersinia pestis protein tyrosine phosphatase 1B; in short: as §2
[4] = Inhibition of Yersinia pestis Protein tyrosine phosphatase TC; in short: as §2
[5] = Inhibition of Yersinia pestis protein tyrosine phosphatase CD45; in short: as §2
Yersinia pestis [6] = test: Inhibition of Yersinia pestis protein tyrosine phosphatase at 100 uM; in short: as §1

| Structure (SMILES) | inhibition (Yersinia pestis [1]) | IC50 [2] | IC50 [3] | IC50 [4] | IC50 [5] | inhibition (Yersinia pestis [6]) |
| --- | --- | --- | --- | --- | --- | --- |
| O=C(O)C(=O)c1ccc(-n2cc(C(=O)N[C@@H](Cc3c[nH]c4ccccc34)Cn3cc(-c4cccc(-c5cn(C[C@H](Cc6c[nH]c7ccccc67)NC(=O)c6cn(-c7ccc(C(=O)C(=O)O)cc7)nn6)nn5)c4)nn3)nn2)cc1 | > 60% | 1.3 µM | 4.1 µM | 1.8 µM | 8.5 µM | – |
| C#CC(=O)N[C@H](CO)Cc1c[nH]c2ccccc12 | – | – | – | – | – | > 60% |
| C#Cc1cccc(C#C)c1 | – | – | – | – | – | > 60% |
| Cc1ccc(S(=O)(=O)c2cn(C[C@H](Cc3c[nH]c4ccccc34)NC(=O)c3cn(-c4ccc(C(=O)C(=O)O)cc4)nn3)nn2)cc1 | > 60% | 2.1 µM | 7.4 µM | 2.6 µM | 15.8 µM | – |
| C#Cc1ccc(-c2ccccc2)cc1 | – | – | – | – | – | > 60% |
| O=C(O)C(=O)c1ccc(-n2cc(C(=O)N[C@@H](Cc3c[nH]c4ccccc34)Cn3cc(-c4ccc(-c5cn(C[C@H](Cc6c[nH]c7ccccc67)NC(=O)c6cn(-c7ccc(C(=O)C(=O)O)cc7)nn6)nn5)cc4)nn3)nn2)cc1 | > 60% | 0.55 µM | 2.1 µM | 0.71 µM | 8.4 µM | – |
| O=C(O)C(=O)c1ccc(-n2cc(C(=O)N[C@H](CO)Cc3c[nH]c4ccccc34)nn2)cc1 | – | 58 µM | 500 µM | – | – | – |
| O=C(O)C(=O)c1ccc(-n2cc(-c3cccc(-c4cn(-c5ccc(C(=O)C(=O)O)cc5)nn4)c3)nn2)cc1 | – | 25 µM | 77 µM | – | – | – |
| COc1ccc2cc(-c3cn(C[C@H](Cc4c[nH]c5ccccc45)NC(=O)c4cn(-c5ccc(C(=O)C(=O)O)cc5)nn4)nn3)ccc2c1 | > 60% | 2.1 µM | 5.7 µM | 2.6 µM | 16.8 µM | – |
| C#Cc1ccc(C#C)cc1 | – | – | – | – | – | > 60% |
| O=C(O)C(=O)c1ccc(-n2cc(-c3ccc(-c4ccccc4)cc3)nn2)cc1 | – | 45 µM | 84 µM | – | – | – |
